Assay results as given in publication PMC6943132 (Nucleic Acids Research, 2019).
Read-outs that look alike come from different tables or passages of the source.

T1: BenM WT (Acinetobacter sp. ADP1, UniProt O68014 1-304)
T1 sequence: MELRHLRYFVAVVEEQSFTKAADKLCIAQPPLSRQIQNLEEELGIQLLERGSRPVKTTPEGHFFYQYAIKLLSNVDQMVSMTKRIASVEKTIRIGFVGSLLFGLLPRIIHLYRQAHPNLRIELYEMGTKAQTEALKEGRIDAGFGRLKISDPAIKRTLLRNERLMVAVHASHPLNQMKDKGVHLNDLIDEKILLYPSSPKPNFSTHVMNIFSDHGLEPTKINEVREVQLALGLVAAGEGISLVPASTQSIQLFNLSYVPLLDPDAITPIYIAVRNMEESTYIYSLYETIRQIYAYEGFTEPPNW

B1: BenM WT: Acinetobacter sp. ADP1 CCM-binding LysR-type transcriptional activator BenM, wild type (protein, UniProt O68014 1-304, looked up)
HTH-type transcriptional …: T1 sequence
B2: 209bp_CYC1pro (dsDNA)
DNA 1: ATTAGGACCTTTGCAGCATAAATTACTATACTTCTATAGACACACAAACACAAATACACACACTAAATTAATA
DNA 2: TATTAATTTAGTGTGTGTATTTGTGTTTGTGTGTCTATAGAAGTATAGTAATTTATGCTGCAAAGGTCCTAAT

Experiments:
[1] = test system: 209bp_CYC1p_BenO_T1::yEGFP reporter; assay type: cell-based, Saccharomyces cerevisiae; conditions: P < 0.05
[2] = test system: 209 bp_CYC1pro; assay: Biolayer interferometry of BenM WT on negative control cyc1 promoter element; assay type: binding; conditions: BLI, 1.6–100 nM WT BenM
Summary of the method: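 His-tagged protein purified on a HisTrap column with stepwise imidazole elution (Tris–HCl, NaCl, glycerol, DTT, pH 7.9), then optionally polished by Superdex 200 gel filtration (50 mM Tris–HCl, 150 mM NaCl, pH 8.0). Biotinylated 209 bp promoter duplex was annealed at 94°C for 2 min, then RT for 3 h. Kinetics were kept only when fit R² > 0.95; Req/Rmax fractional saturation versus protein concentration gave the Hill coefficient.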

[3] = test system: 209bp_CYC1p_BenO_T1::yEGFP reporter; assay type: cell-based, Saccharomyces cerevisiae
Summary of the method: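 S. cerevisiae CEN.PK carrying a chromosomal yeGFP reporter and plasmid-borne BenM variants, grown overnight in SC-Leu at 30°C. Cultures were subcultured 1:100 into medium ± CCM for 22–23 h, then flow cytometry (488 nm) gave MFI from 10 000 gated single cells. Controls were run in biological triplicate. Fold induction is inducer-medium MFI divided by control-medium MFI. Populations were compared by two-tailed Mann–Whitney test.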

[4] = molecular target: T1, BenM WT; assay: BLI

| Molecule | lowest adipic acid concentration with significant induction [1] [mM] | binding to negative control cyc1 promoter element [2] | fold-induction ([3]; 0.035 mM CCM) | fold-induction ([3]; 0.070 mM CCM) | fold induction ([3]; 1.4 mM CCM vs control medium) [fold] | lowest CCM concentration with significant induction (lower detection limit) ([3]; P < 0.05 vs control medium) [mM] | fold induction by CCM ([3]; within the operational range of WT BenM) [fold] | binding result [4] |
| --- | --- | --- | --- | --- | --- | --- | --- | --- |
| B1 | 14 | no binding was observed | 0.90 ± 0.05 | 1.02 ± 0.14 | 2.8 | 0.56 | 5 |  |
| B2 |  |  |  |  |  |  |  | no binding |
